Data set [1] deals with TMD8. Description: Antiproliferative activity against human TMD8 cells assessed as inhibition of cell growth incubated for 72 hrs by Celltiter-Glo luminescent assay. It is filed as functional. The procedure, abridged: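 Exponentially growing cells were seeded at 1 × 10⁴ per 100 μL. HBL-1 and TMD8 were kept in RPMI with 10% FBS, 2 mM glutamine and 10 mM HEPES; OCI-LY1 in Iscove's medium with 20% FBS; all at 37 °C and 5% CO2. Cells were exposed to DMSO or 2-fold serial dilutions from 100 μM for 72 h, in triplicate on one plate. CellTiter-Glo luminescence was read after 1 h. Growth inhibition was calculated against control, accounting for initial cell number, and GI50 was fitted.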
Background: In ATP-based viability assays light output follows the ATP content of the culture.

The nature of data set [2]: Induction of apoptosis in human HBL1 cells assessed as viable cells at 5 uM measured after 24 hrs by Annexin V-FITC/ Propidium iodide staining based flow cytometry (reference value: 88.1%). Particulars: read-out: Activity. It is filed as functional. For orientation: Flow cytometry measures light scatter and fluorescence of single cells or particles in a stream.
A short description of data set [3]: Induction of apoptosis in human HBL1 cells assessed as early apoptotic cells at 2 uM measured after 24 hrs by Annexin V-FITC/ Propidium iodide staining based flow cytometry (reference value: 4.85%). Type of data set: functional.
In data set [4] the test system is TMD8. Description: Induction of apoptosis in human TMD8 cells assessed as early apoptotic cells at 2 uM measured after 24 hrs by Annexin V-FITC/ Propidium iodide staining based flow cytometry (reference value: 6.97%). It is filed as functional.
Data set [5] relates to TMD8. Description: Induction of apoptosis in human TMD8 cells assessed as dead cells at 10 uM measured after 24 hrs by Annexin V-FITC/ Propidium iodide staining based flow cytometry (reference value: 0%). Type of data set: functional.
A further data set relates to OCI-Ly1. Description: Induction of apoptosis in human OCI-Ly1 cells assessed as late apoptotic cells at 2 uM measured after 24 hrs by Annexin V-FITC/ Propidium iodide staining based flow cytometry (reference value: 0.548%). Type of data set: functional.
Data set [6] has as its target T1, Mucosa-associated lymphoid tissue lymphoma translocation protein 1 (Homo sapiens) (UniProt Q9UDY8).
T1 sequence (whole entry): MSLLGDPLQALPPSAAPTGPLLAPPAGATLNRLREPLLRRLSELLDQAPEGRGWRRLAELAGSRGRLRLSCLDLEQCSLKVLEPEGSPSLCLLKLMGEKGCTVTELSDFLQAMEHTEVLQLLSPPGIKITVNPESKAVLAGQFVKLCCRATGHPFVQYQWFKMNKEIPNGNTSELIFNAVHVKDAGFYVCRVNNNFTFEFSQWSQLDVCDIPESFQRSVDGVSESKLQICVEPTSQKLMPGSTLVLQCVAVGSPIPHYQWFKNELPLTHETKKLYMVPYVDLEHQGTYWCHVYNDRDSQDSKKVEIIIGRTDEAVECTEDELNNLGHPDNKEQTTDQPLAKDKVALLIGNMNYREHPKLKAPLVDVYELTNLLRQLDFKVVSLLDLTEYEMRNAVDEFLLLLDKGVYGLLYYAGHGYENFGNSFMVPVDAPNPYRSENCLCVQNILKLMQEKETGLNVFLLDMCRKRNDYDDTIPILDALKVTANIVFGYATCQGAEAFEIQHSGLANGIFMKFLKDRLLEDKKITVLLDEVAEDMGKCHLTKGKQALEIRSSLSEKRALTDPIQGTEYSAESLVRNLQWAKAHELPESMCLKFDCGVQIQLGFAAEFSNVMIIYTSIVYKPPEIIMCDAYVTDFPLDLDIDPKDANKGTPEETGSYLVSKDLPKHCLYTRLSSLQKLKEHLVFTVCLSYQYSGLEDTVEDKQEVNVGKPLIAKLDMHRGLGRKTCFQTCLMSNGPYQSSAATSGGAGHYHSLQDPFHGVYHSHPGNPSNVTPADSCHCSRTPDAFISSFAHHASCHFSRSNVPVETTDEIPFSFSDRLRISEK
Description: Inhibition of MALT1 in human HBL1 cells assessed as decrease in RelB substrate cleavage at 8 uM preincubated for 30 mins followed by proteosome inhibitor MG-132 addition and measured after 2 hrs by Western blot analysis. It is filed as cell-based. Particulars: time 2.5 hrs. The procedure, abridged: (§1)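 Cells were grown in RPMI with 10% FBS, 2 mM glutamine and 10 mM HEPES at 37 °C, 5% CO₂. Pretreated 30 min with compound (4 and 8 μM), then 10 μM MG-132 for 2 h. 20−75 μg total protein run on SDS-PAGE, blotted to PVDF, probed for RelB, detected by HRP chemiluminescence. β-actin was the loading control.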
For orientation: A western blot detects proteins with antibodies after separation by electrophoresis.

Data set [7] deals with T1, Mucosa-associated lymphoid tissue lymphoma translocation protein 1 (Homo sapiens). Description: Inhibition of MALT1 in human TMD8 cells assessed as decrease in RelB substrate cleavage at 8 uM preincubated for 30 mins followed by proteosome inhibitor MG-132 addition and measured after 2 hrs by Western blot analysis. Particulars: time 2.5 hrs. It is filed as cell-based. The essentials:
as §1

Data set [8] concerns the target Nuclear factor NF-kappa-B complex (Homo sapiens) (UniProt Q00653+P19838+Q04206). Nature of the data set: Inhibition of NF-kappaB signalling in human HBL1 cells assessed as reduction in phosphorylation of IkappaB-alpha at 8 uM preincubated for 30 mins followed by proteosome inhibitor MG-132 addition and measured after 2 hrs by Western blot analysis. Type of data set: cell-based. Particulars: time 2.5 hrs. The procedure, abridged: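 HBL1 cells were pretreated with compound (4 and 8 μM) for 30 min, then given 10 μM MG-132 for 2 h. Phospho-IκBα, IκBα and RelB were probed by western blot, with β-actin as loading control. Each lane held 20−75 μg total protein, with chemiluminescent detection.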

Data set [9] can be described thus: Induction of apoptosis in human HBL1 cells assessed as late apoptosis at 10 uM measured after 24 hrs by Annexin V-FITC/ Propidium iodide staining based flow cytometry (reference value: 4.77%). Type of data set: functional.
Data set [10] is described as follows: Half life in CD-1 mouse at 1 mg/kg, iv by LC-MS/MS analysis. It is filed as ADME, organism-based. Particulars: in vivo. The essentials:
(§2)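 Compound formulated in 5% DMSO + 5% Tween-80 in 90% saline and given to male ICR (CD-1) mice (n = 9) at 10 mg/kg po, 1 mg/kg ip or 1 mg/kg iv. Blood was drawn via the jugular vein at set time points and held on ice. Plasma was separated by centrifugation and stored at −80 °C before PK parameters were derived.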

The nature of data set [11]: Cmax in CD-1 mouse at 10 mg/kg, po by LC-MS/MS analysis. It is filed as ADME, organism-based. Set-up: route oral, dose 10 mg/kg. The following applies: in vivo. The procedure, abridged:
as §2

Data set [12] can be described thus: Cmax in CD-1 mouse at 1 mg/kg, ip by LC-MS/MS analysis. It is filed as ADME, organism-based. Set-up: route intraperitoneal, dose 1 mg/kg. Particulars: in vivo. The procedure, abridged:
as §2

Data set [13] can be described thus: AUC (0 to t) in CD-1 mouse at 10 mg/kg, po by LC-MS/MS analysis. It is filed as ADME, organism-based. Set-up: dose 10 mg/kg. Particulars: in vivo. The procedure, abridged: as §2
The nature of data set [14]: MRT (0 to t) in CD-1 mouse at 10 mg/kg, po by LC-MS/MS analysis. The following applies: in vivo. Type of data set: ADME, organism-based. The procedure, abridged:
(§3)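 Male ICR (CD-1) mice (n = 9). Compound formulated in 5% DMSO + 5% Tween-80 in 90% saline and dosed 10 mg/kg po, 1 mg/kg ip or 1 mg/kg iv. Blood drawn from the jugular vein at set time points and held on ice. Plasma separated by centrifugation and stored at −80 °C before parameter derivation.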

Data set [15] can be described thus: MRT (0 to t) in CD-1 mouse at 1 mg/kg, ip by LC-MS/MS analysis. It is filed as ADME, organism-based. Particulars: in vivo. The essentials:
as §3

Data set [16] in a line: MRT (0 to t) in CD-1 mouse at 1 mg/kg, iv by LC-MS/MS analysis. Particulars: in vivo. It is filed as ADME, organism-based. The procedure, abridged:
as §3

Data set [17] is described as follows: Toxicity in NCG mouse xenografted with human TMD8 cells assessed as diarrhea at 30 mg/kg/day, ip measured for 13 days. The following applies: in vivo, 312 h.

Activity calls are given as the source filed them.

Nuclear factor NF-kappa-B complex (Homo sapiens), sequence (P19838 whole entry, looked up): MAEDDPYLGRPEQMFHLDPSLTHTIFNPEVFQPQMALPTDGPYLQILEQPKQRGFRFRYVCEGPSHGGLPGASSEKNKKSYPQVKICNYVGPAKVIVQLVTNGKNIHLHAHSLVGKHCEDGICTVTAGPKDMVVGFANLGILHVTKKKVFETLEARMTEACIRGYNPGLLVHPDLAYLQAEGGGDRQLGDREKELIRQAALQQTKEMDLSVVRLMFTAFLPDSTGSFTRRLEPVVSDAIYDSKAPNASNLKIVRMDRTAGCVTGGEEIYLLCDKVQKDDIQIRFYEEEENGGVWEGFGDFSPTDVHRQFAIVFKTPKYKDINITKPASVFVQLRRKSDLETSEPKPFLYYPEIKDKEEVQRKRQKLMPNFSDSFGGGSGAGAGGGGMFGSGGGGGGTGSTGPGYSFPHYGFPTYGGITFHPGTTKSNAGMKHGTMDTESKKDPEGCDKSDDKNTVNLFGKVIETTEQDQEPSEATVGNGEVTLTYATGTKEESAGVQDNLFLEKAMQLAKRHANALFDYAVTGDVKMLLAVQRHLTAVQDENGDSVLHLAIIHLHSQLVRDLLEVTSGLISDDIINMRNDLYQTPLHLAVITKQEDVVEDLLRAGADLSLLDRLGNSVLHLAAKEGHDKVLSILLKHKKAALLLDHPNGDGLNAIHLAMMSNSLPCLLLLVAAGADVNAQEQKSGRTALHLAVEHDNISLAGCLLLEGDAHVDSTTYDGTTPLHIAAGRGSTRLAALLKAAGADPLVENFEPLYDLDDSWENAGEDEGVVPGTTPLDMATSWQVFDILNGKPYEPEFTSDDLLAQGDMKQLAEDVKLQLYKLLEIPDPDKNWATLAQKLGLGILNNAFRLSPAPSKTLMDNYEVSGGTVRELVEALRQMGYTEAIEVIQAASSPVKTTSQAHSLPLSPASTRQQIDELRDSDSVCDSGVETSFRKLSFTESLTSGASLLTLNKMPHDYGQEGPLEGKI
Nuclear factor NF-kappa-B complex (Homo sapiens), sequence (Q00653 whole entry, looked up): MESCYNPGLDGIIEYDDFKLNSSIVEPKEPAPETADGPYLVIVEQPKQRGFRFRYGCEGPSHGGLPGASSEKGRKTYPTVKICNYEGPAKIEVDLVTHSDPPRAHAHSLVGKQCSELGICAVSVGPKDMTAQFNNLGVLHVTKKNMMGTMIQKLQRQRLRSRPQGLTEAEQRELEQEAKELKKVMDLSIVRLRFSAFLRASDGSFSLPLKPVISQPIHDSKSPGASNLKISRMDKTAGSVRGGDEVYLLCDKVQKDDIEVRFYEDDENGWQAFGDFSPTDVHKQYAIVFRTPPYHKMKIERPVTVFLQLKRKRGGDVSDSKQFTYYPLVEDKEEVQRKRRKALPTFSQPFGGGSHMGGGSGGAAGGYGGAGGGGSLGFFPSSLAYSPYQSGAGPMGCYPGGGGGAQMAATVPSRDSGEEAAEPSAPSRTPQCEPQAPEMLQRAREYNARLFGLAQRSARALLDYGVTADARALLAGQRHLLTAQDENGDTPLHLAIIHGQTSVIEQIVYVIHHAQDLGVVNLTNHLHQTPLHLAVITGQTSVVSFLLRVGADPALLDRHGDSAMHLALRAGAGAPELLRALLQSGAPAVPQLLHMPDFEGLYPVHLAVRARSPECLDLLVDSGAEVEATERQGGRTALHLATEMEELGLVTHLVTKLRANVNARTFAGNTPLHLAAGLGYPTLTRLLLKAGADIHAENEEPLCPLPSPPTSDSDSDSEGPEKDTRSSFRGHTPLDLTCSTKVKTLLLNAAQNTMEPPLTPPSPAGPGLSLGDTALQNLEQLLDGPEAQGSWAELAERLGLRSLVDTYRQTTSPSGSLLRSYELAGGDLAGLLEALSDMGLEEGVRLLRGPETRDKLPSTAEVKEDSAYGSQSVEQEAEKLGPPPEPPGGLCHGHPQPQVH
Nuclear factor NF-kappa-B complex (Homo sapiens), sequence (Q04206 whole entry, looked up): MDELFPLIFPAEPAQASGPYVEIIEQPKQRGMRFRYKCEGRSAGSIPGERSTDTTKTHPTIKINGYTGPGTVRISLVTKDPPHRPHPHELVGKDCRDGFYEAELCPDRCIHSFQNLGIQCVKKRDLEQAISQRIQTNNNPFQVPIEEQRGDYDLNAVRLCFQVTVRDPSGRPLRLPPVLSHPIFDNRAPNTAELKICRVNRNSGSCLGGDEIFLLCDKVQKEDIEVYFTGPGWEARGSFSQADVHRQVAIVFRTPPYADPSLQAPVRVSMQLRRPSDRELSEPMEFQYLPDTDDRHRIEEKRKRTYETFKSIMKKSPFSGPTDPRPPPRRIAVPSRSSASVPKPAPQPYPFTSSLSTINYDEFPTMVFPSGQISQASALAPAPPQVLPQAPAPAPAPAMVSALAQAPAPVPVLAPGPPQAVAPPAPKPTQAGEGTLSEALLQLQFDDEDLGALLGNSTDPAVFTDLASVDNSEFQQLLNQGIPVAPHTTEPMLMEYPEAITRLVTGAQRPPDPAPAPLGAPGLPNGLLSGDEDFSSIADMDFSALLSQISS

The term GI50 denotes the concentration at which growth is held to half of that of the control. As a reminder, the half-life is the time needed for the level to fall by half in the phase considered. A word on the Cmax: it is the peak of the concentration-time curve. Usually AUC(0-t) stands for exposure summed from dosing to a finite time, without extrapolation to infinity. Read a high AUC(0-t) as more exposure. Usually MRT last stands for a mean duration of stay, worked out from the concentration-time curve. As for `COc1ccc(OC)c(NC(=O)c2sc(=S)n(-c3ccc(C(F)(F)F)cc3)c2NC(=O)CCl)c1`, the concentration for 50% growth inhibition (GI50) in the data set with TMD8 [1] stood at 400 nM. Further, the viability at 5 µM in [2] amounted to 38.8%. In addition, the Activity in [3] is listed as 6.78%; with TMD8 [4], 8%; with TMD8 [5], 0.625%; in the data set on OCI-Ly1 it was 0.688%; in data set [9], 35%; in data set [17], “Non-Toxic”. For the same compound, the inhibition result in [6], in [7] and in data set [8] was “Active” in each case. This compound had a half-life in [10] of 276 min. Further, the peak concentration (Cmax) in [11] came to 1530 ng/mL; in data set [12], 336 ng/mL. For the same compound, the AUC(0-t) in [13] came to 11200 ng·h/mL. For the same compound, the MRT last in [14] came out at 5.62 h; in data set [15] it was 5.95 h; in data set [16], 5.66 h.

For the origin of these results see ChEMBL document CHEMBL5032510, “Identification of Novel Fused Heteroaromatics-Based MALT1 Inhibitors by High-Throughput Screening to Treat B Cell Lymphoma” (J Med Chem, 2021).
